ChEMBL document CHEMBL4665858, “New BODIPYs for photodynamic therapy (PDT): Synthesis and activity on human cancer cell lines” (Bioorg Med Chem, 2020)
Active and inactive are the calls of the source. The rule behind the calls is not given here.

Tests used:
MCF7 [1] = assay: Induction of ROS generation in human MCF7 cells at antiproliferative IC50 preincubated for 24 hrs followed by irradiated with green LED for 2 hrs then incubated in dark for 24 hrs in drug free medium by DCFH-DA dye based flow cytometry relative to control; format: functional, cell-based
SK-OV-3 [2] = assay: Antiproliferative activity against human SK-OV-3 cells assessed as reduction in cell viability preincubated for 24 hrs followed by irradiated with green LED for 2 hrs then incubated in dark for 24 hrs in drug free medium by MTT assay; format: functional, cell-based; details: SK-OV-3, light or radiation study
Summary of the method: (§1)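 HCT116 and SKOV3 grown in DMEM, MCF7 in RPMI1640, all with 10% FBS. Cells attached 24 h, then exposed 24 h to BODIPY (0.1–200 nM) at 37 °C. Medium replaced by PBS and cells irradiated 2 h with green LED, then held 24 h in the dark in drug-free medium. MTT (2 mg/mL) added for 3 h; DMSO-dissolved formazan read by absorbance. IC50 from dose-response curves; 3–5 independent experiments.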

HCT-116 [3] = assay: Antiproliferative activity against human HCT116 cells assessed as reduction in cell viability preincubated for 24 hrs followed by irradiated with green LED for 2 hrs then incubated in dark for 24 hrs in drug free medium by MTT assay; format: functional, cell-based; details: HCT-116, light or radiation study; summary of the method: as §1
SK-OV-3 [4] = assay: Antimigratory activity against human SK-OV-3 cells assessed as open scratch wound at 0.75 nM incubated for 24 hrs by scratch wound healing based microscopic analysis; format: functional, cell-based
HCT-116 [5] = assay: Induction of ROS generation in human HCT116 cells at antiproliferative IC50 preincubated for 24 hrs followed by irradiated with green LED for 2 hrs then incubated in dark for 24 hrs in drug free medium by DCFH-DA dye based flow cytometry relative to control; format: functional, cell-based
SK-OV-3 [6] = assay: Induction of apoptosis in human SK-OV-3 cells assessed as increase in apoptotic cells at antiproliferative IC50 preincubated for 24 hrs followed by irradiated with green LED for 2 hrs then incubated in dark for 24 hrs in drug free medium by PI staining based flow cytometric analysis; format: functional, cell-based
Summary of the method: (§2)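 PI-stained cells analyzed by flow cytometry (575 nm); apoptotic fraction taken from the sub-G1 peak in log-mode histograms. Untreated controls; 3–5 independent experiments.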

SK-OV-3 [7] = assay: Induction of ROS generation in human SK-OV-3 cells at antiproliferative IC50 preincubated for 24 hrs followed by irradiated with green LED for 2 hrs measured at the end of irradiation in drug free medium by DCFH-DA dye based flow cytometry relative to control
[8] = Drug uptake in human MCF7 cells assessed as intracellular accumulation at 10 uM incubated for 24 hrs spectrophotometric analysis; format: ADME, cell-based; details: mcf7, 24 h
Summary of the method: (§3)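 Cells (3 × 10^6 per 75 cm² flask) grown 48 h, then exposed 24 h to BODIPY at 10 µM. Cells trypsinized and lysed in 0.1 M NaOH/1% SDS (5 × 10^6 cells/mL). Absorbance read at λmax; intracellular amount taken from a calibration curve prepared in SDS-lysed cells. 3–5 independent experiments.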

MCF7 [9] = assay: Induction of cell cycle arrest in human MCF7 cells assessed as cell cycle distribution at antiproliferative IC50 preincubated for 24 hrs followed by irradiated with green LED for 2 hrs then incubated in dark for 24 hrs in drug free medium by PI staining based flow cytometric analysis; format: functional
Summary of the method: (§4)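 DNA content measured by PI flow cytometry (575 nm) in linear mode to give cell-cycle phase distribution. Untreated controls; 3 independent experiments.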

SK-OV-3 [10] = assay: Induction of cell cycle arrest in human SK-OV-3 cells assessed as cell cycle distribution at antiproliferative IC50 incubated for 24 hrs by PI staining based flow cytometric analysis; format: functional
MCF7 [11] = assay: Induction of apoptosis in human MCF7 cells assessed as increase in apoptotic incubated for 24 hrs by PI staining based flow cytometric analysis; format: functional, cell-based
MCF7 [12] = assay: Induction of apoptosis in human MCF7 cells assessed as increase in apoptotic cells at antiproliferative IC50 preincubated for 24 hrs followed by irradiated with green LED for 2 hrs then incubated in dark for 24 hrs in drug free medium by PI staining based flow cytometric analysis; format: functional, cell-based; summary of the method: as §2
MCF7 [13] = assay: Antiproliferative activity against human MCF7 cells assessed as reduction in cell viability preincubated for 24 hrs followed by irradiated with green LED for 2 hrs then incubated in dark for 24 hrs in drug free medium by MTT assay; format: functional, cell-based; details: MCF7, light or radiation study; summary of the method: as §1
MCF7 [14] = assay: Induction of cell cycle arrest in human MCF7 cells assessed as accumulation at G1 phase at antiproliferative IC50 preincubated for 24 hrs followed by irradiated with green LED for 2 hrs then incubated in dark for 24 hrs in drug free medium by PI staining based flow cytometric analysis; format: functional; summary of the method: as §4
SK-OV-3 [15] = assay: Induction of apoptosis in human SK-OV-3 cells assessed as increase in apoptotic incubated for 24 hrs by PI staining based flow cytometric analysis; format: functional, cell-based
MCF7 [16] = assay: Induction of cell cycle arrest in human MCF7 cells assessed as cell cycle distribution at antiproliferative IC50 incubated for 24 hrs by PI staining based flow cytometric analysis; format: functional
SK-OV-3 [17] = assay: (§5) Antimigratory activity against human SK-OV-3 cells assessed as open scratch wound at 2.5 nM preincubated for 24 hrs followed by irradiated with green LED for 2 hrs then incubated in dark for 24 hrs in drug free medium by scratch wound healing based microscopic analysis (reference value: 8.68 +/- 0.58%); format: functional
SK-OV-3 [18] = assay: Induction of apoptosis in human SK-OV-3 cells assessed as increase in necrotic cells at antiproliferative IC50 preincubated for 24 hrs followed by irradiated with green LED for 2 hrs then incubated in dark for 24 hrs in drug free medium by PI staining based flow cytometric analysis; format: functional, cell-based; summary of the method: as §2
[19] = Drug uptake in human SK-OV-3 cells assessed as intracellular accumulation at 10 uM incubated for 24 hrs spectrophotometric analysis; format: ADME, cell-based; details: sk-ov-3, 24 h; summary of the method: as §3
MCF7 [20] = assay: Induction of apoptosis in human MCF7 cells assessed as increase in necrotic cells at antiproliferative IC50 preincubated for 24 hrs followed by irradiated with green LED for 2 hrs then incubated in dark for 24 hrs in drug free medium by PI staining based flow cytometric analysis; format: functional, cell-based; summary of the method: as §2
HCT-116 [21] = assay: Induction of cell cycle arrest in human HCT116 cells assessed as cell cycle distribution at antiproliferative IC50 preincubated for 24 hrs followed by irradiated with green LED for 2 hrs then incubated in dark for 24 hrs in drug free medium by PI staining based flow cytometric analysis; format: functional; summary of the method: as §4
SK-OV-3 [22] = assay: Antimigratory activity against human SK-OV-3 cells assessed as open scratch wound at 2.5 nM incubated for 24 hrs by scratch wound healing based microscopic analysis; format: functional, cell-based
[23] = Drug uptake in human HCT116 cells assessed as intracellular accumulation at 10 uM incubated for 24 hrs spectrophotometric analysis; format: ADME, cell-based; details: hct-116, 24 h; summary of the method: as §3
HCT-116 [24] = assay: Induction of apoptosis in human HCT116 cells assessed as increase in apoptotic incubated for 24 hrs by PI staining based flow cytometric analysis; format: functional, cell-based
HCT-116 [25] = assay: Induction of cell cycle arrest in human HCT116 cells assessed as accumulation at G1 phase at antiproliferative IC50 preincubated for 24 hrs followed by irradiated with green LED for 2 hrs then incubated in dark for 24 hrs in drug free medium by PI staining based flow cytometric analysis; format: functional; summary of the method: as §4
HCT-116 [26] = assay: Induction of cell cycle arrest in human HCT116 cells assessed as cell cycle distribution at antiproliferative IC50 incubated for 24 hrs by PI staining based flow cytometric analysis; format: functional
SK-OV-3 [27] = assay: Antimigratory activity against human SK-OV-3 cells assessed as open scratch wound at 2.5 nM preincubated for 24 hrs followed by irradiated with green LED for 2 hrs measured immediately in drug free medium by scratch wound healing based microscopic analysis (Rvb 38.27 +/- 3.02%); format: functional
SK-OV-3 [28] = assay: Induction of cell cycle arrest in human SK-OV-3 cells assessed as cell cycle distribution at antiproliferative IC50 preincubated for 24 hrs followed by irradiated with green LED for 2 hrs then incubated in dark for 24 hrs in drug free medium by PI staining based flow cytometric analysis; format: functional; summary of the method: as §4
SK-OV-3 [29] = assay: as §5, with “0.75” for “2.5”; format: functional
SK-OV-3 [30] = assay: Antimigratory activity against human SK-OV-3 cells assessed as open scratch wound at 0.75 nM preincubated for 24 hrs followed by irradiated with green LED for 2 hrs measured immediately in drug free medium by scratch wound healing based microscopic analysis (Rvb 38.27 +/- 3.02%); format: functional
SK-OV-3 [31] = assay: Induction of cell cycle arrest in human SK-OV-3 cells assessed as accumulation at G1 phase at antiproliferative IC50 preincubated for 24 hrs followed by irradiated with green LED for 2 hrs then incubated in dark for 24 hrs in drug free medium by PI staining based flow cytometric analysis; format: functional; summary of the method: as §4

| IC50 (SK-OV-3 [2]) [nM] | IC50 (HCT-116 [3]) [nM] | Drug uptake [8] | IC50 (MCF7 [13]) [nM] | Drug uptake [19] | Structure (SMILES) | Activity (MCF7 [1]) | Activity (SK-OV-3 [4]) | Activity (HCT-116 [5]) | Activity (SK-OV-3 [6]) | Activity (SK-OV-3 [7]) | Activity (MCF7 [9]) | Activity (SK-OV-3 [10]) | Activity (MCF7 [11]) | Activity (MCF7 [12]) | Activity (MCF7 [14]) | Activity (SK-OV-3 [15]) | Activity (MCF7 [16]) | Activity (SK-OV-3 [18]) | Activity (MCF7 [20]) | Activity (HCT-116 [21]) | also measured |
| --- | --- | --- | --- | --- | --- | --- | --- | --- | --- | --- | --- | --- | --- | --- | --- | --- | --- | --- | --- | --- | --- |
| 15.6 | 11.7 | Active | 23.1 | Active | CC1=C(I)C(C)=[N+]2C1=C(c1ccc(OCCCCCCCCBr)cc1)c1c(C)c(I)c(C)n1[B-]2(F)F | inactive | inactive | inactive | Active | Active | inactive | inactive | inactive | Active | inactive | inactive | inactive | Active | Active | inactive | Activity (SK-OV-3 [17]): 13.53%; Activity (SK-OV-3 [22]): inactive; Drug uptake [23]: Active; Activity (HCT-116 [24]): inactive; Activity (HCT-116 [25]): inactive; Activity (HCT-116 [26]): inactive; Activity (SK-OV-3 [27]): 37.71%; Activity (SK-OV-3 [28]): inactive |
| 3.56 | 2 | Active | 6.88 | Active | CC1=C(I)C(C)=[N+]2C1=C(c1ccc(OCCCCBr)cc1)c1c(C)c(I)c(C)n1[B-]2(F)F | inactive | inactive | inactive | Active | Active | inactive | inactive | inactive | Active | inactive | inactive | inactive | Active | Active | inactive | Activity (SK-OV-3 [29]): 24.81%; Activity (SK-OV-3 [30]): 35.19%; Activity (SK-OV-3 [22]): inactive; Drug uptake [23]: Active; Activity (HCT-116 [24]): inactive; Activity (HCT-116 [25]): inactive; Activity (HCT-116 [26]): inactive; Activity (SK-OV-3 [28]): inactive; Activity (SK-OV-3 [31]): inactive |
